# GAA850 FXN act: FXN promoter activators, primary screen, cell-based, luciferase luminescence, HEK293 lucGAA850 | actives 0.56% (n = 360,000) | activation, % at 6 µM | HEK293 lucGAA850 FXN promoter luciferase reporter, 24 h; percent of 10 µM SAHA response;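 active means activation above the average of all compounds screened plus 3 SD, cutoff fixed separately per campaign, cut at about 7.5% in these data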;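 further: 0% = DMSO wells and 100% = 10 µM SAHA wells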
# GASC-1 inh: inhibitors of GASC-1 histone demethylase, primary screen, biochemical, fluorescence, DELFIA europium; GST-JMJD2C(1-420) H3K9me3 demethylation; AID 2099, 2009; inhibition, % at 2.35 µM; actives 0.069% (n = 330,000);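 active means more than half of a compound's replicate wells show inhibition beyond 50%, single wells judged on their own value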;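 further: signal counts dimethyl H3K9 product captured on neutravidin plate; 0% = median of DMSO wells and 100% = 0.3 times that DMSO median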
# Target sequence (Q9H3R0 1-420 limits assumed): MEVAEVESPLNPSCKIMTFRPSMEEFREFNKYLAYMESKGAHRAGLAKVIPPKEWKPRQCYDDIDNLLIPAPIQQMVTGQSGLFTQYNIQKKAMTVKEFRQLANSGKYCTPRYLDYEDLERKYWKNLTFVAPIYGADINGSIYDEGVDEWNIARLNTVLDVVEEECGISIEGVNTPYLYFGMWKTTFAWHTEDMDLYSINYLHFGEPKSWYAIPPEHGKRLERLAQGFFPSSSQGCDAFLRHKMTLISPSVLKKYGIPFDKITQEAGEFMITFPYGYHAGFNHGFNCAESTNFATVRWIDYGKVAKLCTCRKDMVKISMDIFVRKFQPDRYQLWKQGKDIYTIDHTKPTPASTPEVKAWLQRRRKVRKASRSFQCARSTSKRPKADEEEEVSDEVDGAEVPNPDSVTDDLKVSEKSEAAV
# AHR activator: AHR activators, primary screen, cell-based, luminescence, luciferase reporter, human; actives 2.5% (n = 320,000); Aryl hydrocarbon receptor (Homo sapiens), P35869; AID 2796, 2010; AHR-responsive luciferase reporter cells; activation, % at 5 µM; in the data active means activation above about 47%;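 further: 0% = vehicle wells and 100% = reference agonist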
# SR-BI DiI-HDL act: activators of SR-BI mediated DiI-HDL uptake, primary screen, ldlA[mSR-BI] CHO cells, DiI fluorescence; actives 0.096% (n = 320,000); 3 h; 100 = double the neutral-control signal; activation, % at 12.5 µM; AID 504775, 2011;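 active means mean replicate activation of at least 60% and every replicate at or above 60%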;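 further: 0% = median plate neutral-control signal and 100% = twice that signal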
#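 Material: SR-BI-overexpressing, LDLR-lacking CHO cells | Dosing: Single compound concentration, delivered by pin transfer | Probe or stimulus: Labelled HDL, 10 µg/mL | Signal: Bottom-read cell fluorescence after medium removal, ex 550/em 595 nm | Schedule: 3 h, 37 °C | Evaluation: HDL uptake via cellular fluorescence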
# SR-BI DiI inh: inhibitors of SR-BI mediated HDL lipid uptake, primary screen, ldlA[mSR-BI] cells, fluorescence, single point | actives 0.96% (n = 320,000) | Scavenger receptor class B member 1 (Mus musculus), Q61009 | inhibition, % at 12.5 µM | ldlA[mSR-BI] CHO cells, DiI-HDL uptake fluorescence, 3 h;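 active means mean replicate inhibition of at least 70% and a set share of replicates each scoring 70 or more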;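 further: 0% = median of neutral control wells and 100% = median of positive control wells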
# Numbers without * were called inactive; i = inactive; . = no result given; ! = not confirmed by another sample. In the library only some 3.7% were active in any assay of this set; here they are far more common.
SMILES,GAA850 FXN act,GASC-1 inh,AHR activator,SR-BI DiI-HDL act,SR-BI DiI inh
COC(=O)c1ccc(/C=C/c2c(-c3ccsc3)oc3ccc(N4CCOCC4)cc23)cc1,3,-5,44,-37,37
Cc1ccc(C(=O)Nc2ccc(Nc3ccccc3)cc2)cc1Br,0,-20,6,.,.
O=C(N/N=C\c1cc([N+](=O)[O-])ccc1N1CCCC1)c1ccccn1,3,11,8,-73,73*
CC1CCc2c(nc3ncnn3c2N2CCN(c3ccccc3F)CC2)C1 (configuration not stated),-1,-20,-4,11,-11
Cc1cc(C)nc(Nc2nc(-c3ccccc3)cs2)n1,3,9,75*,-39,39
CC[n+]1c(/C=C/Nc2ccccc2)oc2ccc(OC)cc21,0,-4,17,-2,2
COc1cc(OC)c(/C=C2\C(=O)Nc3ccccc32)c(OC)c1,.,.,79*,.,.
COc1ccc(OC)c(NC(=O)c2cc(-c3cc(Cl)ccc3O)n[nH]2)c1,0,3,2,-70,70
C=CCOc1ccc(C2NC(=S)NC3=C2CCc2ccccc23)cc1 (configuration not stated),1,7,0,-51,51
COc1ccc(C(=O)NC2CCCc3ccccc32)c(OC)c1OC (configuration not stated),0,-1,3,.,.
COc1ccc(OC)c(Nc2nc(C3CC3)nc3c2nnn3Cc2ccccc2)c1,-2,3,3,-26,26
O=[N+]([O-])c1ccc(N/N=C/c2c[nH]c3ccccc23)cc1,-2,-15,1,-92,92*
CSc1nc(O)c(/C=C2\C=Nc3ccccc32)[nH]1,5,-7,76*,-26,26
Cc1cc(NCCCN2CCOCC2)n2c(nc3ccccc32)c1C#N,0,-2,73*,8,-8
N/C(=N\OC(=O)c1ccccc1Cl)c1ccncc1,3,-11,59*,7,-7
COc1ccc(CC(=O)Nc2nnc(C(C)(C)C)s2)cc1OC,0,-21,8,20,-20
COc1ccccc1C1CC(c2ccc(Br)cc2)=NN1C(=O)c1cccnc1 (configuration not stated),-3,14,63*,-74,74*
NC(=NCCCCCCN=C(N)/N=C(\N)Nc1ccc(Cl)cc1)/N=C(\N)Nc1ccc(Cl)cc1,3,-26,-1,92*!,-92
Cc1nc(SCC(=O)Nn2c(-c3ccccc3)nc3ccccc3c2=O)n[nH]1,-1,-2,74*,7,-7
CCCSc1nnc2nc3c(nn12)c1ccccc1n3C,1,4,50*,-4,4
O=C(Nc1ccc(F)c(Cl)c1)c1nsc(Cl)c1Cl,3,-4,30,-8,8
Cc1occc1C(=O)N/N=C/C1=C(N2CCOCC2)C(=C/c2ccc(Cl)cc2Cl)/CC1,4,.,.,-86,86*
Cc1cccc2cc3c(NC(=O)c4ccccn4)nn(C)c3nc12,1,-8,49*,12,-12
CC(=O)c1cccc(Nc2nc(-c3cccnc3)cs2)c1,5,4,.,-23,23
Cc1c(C)n(C)c2ccc(C(=O)Nc3cccc4ccccc34)cc12,1,-6,42,-81,81*
SMILES,GAA850 FXN act,GASC-1 inh,AHR activator,SR-BI DiI-HDL act,SR-BI DiI inh
C=CCNC(=O)c1ccc(NC(=O)C2=CSCCO2)cc1,3,53,5,-19,19
CN(C(=O)c1ccno1)c1nnc(-c2ccccn2)s1,0,i,1,-2,2
COC(=O)c1ccc(Cn2cnc3cnccc32)cc1,0,8,11,22,-22
Cc1ccc(-c2nc(NC(=O)c3cc(C(C)(C)C)nn3C)sc2C)cc1Cl,0,.,3,-73,73*
O=C(CCc1ccccc1)NNC(=O)c1cc(Cl)ccc1O,1,22,1,-115,115*
COc1ccc(-c2cn3cc(Cl)ccc3n2)cc1OC,5,-3,56*,-54,54
Cc1nn(C(C)C(=O)NC2CCC(C)CC2)c(=O)c2nn(-c3ccccc3)c(C)c12 (configuration not stated),0,-3,4,-22,22
COc1ccccc1-c1sc2cc3c(cc2c1-c1ccc(O)cc1)OCO3,1,.,24,-40,40
Cc1ccc(NC(=O)c2ccc3snnc3c2)cc1,5,-28,63*,-30,30
CCCn1cnc2cc(NCc3ccc(Br)cc3)ccc21,5,6,87*,-15,15
O=C(O)[C@H](Cc1c[nH]c2ccccc12)Nc1ncccc1[N+](=O)[O-],-1,-6,26,2,-2
COc1ccc(CN2C3CCC2CC(NC(=O)c2cc(OC)c(OC)c(OC)c2)C3)cc1 (configuration not stated),-1,21,0,-5,5
CCOc1ccccc1NC(=O)CCSc1nc2n[nH]c(C)c2c(=N)n1-c1ccccc1Cl,2,-1,11,-65,65
CC1=C(C(=O)N2CCOCC2)CC(CC(=O)NCc2cccs2)C(=O)N1Cc1ccc(F)cc1 (configuration not stated),1,.,.,.,.
Cc1cc(Cl)ccc1NC(=O)COC(=O)c1cc([N+](=O)[O-])ccc1N1CCOCC1,-1,-3,5,-53,53
O=C(NC1CCCC1)c1cnc2n(c1=O)CCS2,2,13,60*,-7,7
Cc1cccc(OCC(=O)N2CCN(C(=O)c3ccco3)CC2)c1,1,-2,10,11,-11
COc1ccccc1OCC(=O)Nc1ccccc1C(=O)NCc1ccco1,-1,8,2,12,-12
CCC(=O)N1CCN(c2ccc(Cl)cc2NC(=O)c2cccc([N+](=O)[O-])c2)CC1,0,2,12,-71,71*
COc1ccccc1CC(=O)c1ccc(OCc2ccccc2)cc1,4,7,48*,20,-20
CC(=O)Nc1ccc(NC(=O)C(C)OC(=O)CSCc2cccc(Cl)c2)cc1 (configuration not stated),-1,-3,-3,43,-43
CCCN1C(=O)/C(=C\C=C2\N(CC)c3ccccc3C2(C)C)SC1=S,1,-3,.,-87,87*
COc1cc(SC)ccc1C(=O)Nc1cccc(C2OCCCO2)c1,3,-1,4,-4,4
Cc1nnc(N/N=C\c2ccc(-c3ccccc3[N+](=O)[O-])o2)n1N,1,55*,61*,21,-21

# Source: PubChem
